{
  "source": "paper PMC4029328",
  "about": "(Biomedical chromatography : BMC, 2013)",
  "key": {"[1]": {"assay": "Intravenous pharmacokinetic study in rats", "type": "in vivo", "details": "4 mg/kg IV bolus, male Sprague Dawley rats, n=6, mean ± SD", "summary_of_the_method": "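Male rats 240-250 g, housed 48 h, fasted 12 h predose and 4 h postdose, water free. Dosed via jugular vein cannula, 30 s bolus in 10% PEG 400 in water, prepared same day. Chloroform liquid-liquid extraction with tryptoline internal standard. Noncompartmental analysis.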"}, "[2]": {"assay": "Stability of 7-OHMG in rat plasma QC samples", "type": "in vitro ADME", "details": "for Concentration measured: n=6"}, "opioid receptors [3]": {"test_system": "opioid receptors", "details": "in vitro assays; ref Horie et al., 2005; cited from earlier work"}, "μ-opioid receptors": {"test_system": "μ-opioid receptors", "details": "ref Matsumoto et al., 2004, 2006; cited from earlier work"}, "[4]": {"details": "at equi-antinociceptive doses; ref Matsumoto et al., 2006; cited from earlier work"}, "mice": {"test_system": "mice", "details": "ref Matsumoto et al., 2005, cited from earlier work"}, "opioid receptors [5]": {"test_system": "opioid receptors", "details": "pharmacological experiments; ref Watanabe et al., 1997; cited from earlier work"}, "[6]": {"details": "rat plasma, long term 30 days at -20 °C, spiked 20 ng/mL"}, "[7]": {"details": "rat plasma, long term 30 days at -20 °C, spiked 600 ng/mL"}, "[8]": {"details": "rat plasma, long term 30 days at -20 °C, spiked 3200 ng/mL"}, "[9]": {"details": "rat plasma, short term 12 hr at 25 °C, spiked 20 ng/mL"}, "[10]": {"details": "rat plasma, short term 12 hr at 25 °C, spiked 600 ng/mL"}, "[11]": {"details": "rat plasma, short term 12 hr at 25 °C, spiked 3200 ng/mL"}, "[12]": {"details": "rat plasma, three freeze thaw cycles, spiked 20 ng/mL"}, "[13]": {"details": "rat plasma, three freeze thaw cycles, spiked 600 ng/mL"}, "[14]": {"details": "rat plasma, three freeze thaw cycles, spiked 3200 ng/mL"}, "[15]": {"details": "reconstituted plasma extract, auto sampler 12 hr at 25 °C, spiked 20 ng/mL"}, "[16]": {"details": "reconstituted plasma extract, auto sampler 12 hr at 25 °C, spiked 600 ng/mL"}},
  "note": "Where two headings read alike, the source gives them in different places.",
  "data": [
    {"compound": "CC[C@@H]1CN2CC[C@@]3(O)C(=Nc4cccc(OC)c43)[C@@H]2C[C@@H]1/C(=C\\OC)C(=O)OC", "note": "[7-OHMG, 7-hydroxymitragynine]", "values": [
      {"measurement": "AUC0→∞", "setting": "[1]", "value": "98.3 ± 32.1", "unit": "µg·min/mL"},
      {"measurement": "CL", "setting": "[1]", "value": "44.2 ± 14.8", "unit": "mL/min/kg"},
      {"measurement": "Cmax", "setting": "[1]", "value": "3000 ± 300", "unit": "ng/mL"},
      {"measurement": "MRT", "setting": "[1]", "value": "70.9 ± 10.0", "unit": "min"},
      {"measurement": "T1/2", "setting": "[1]", "value": "22.9 ± 3.6", "unit": "min"},
      {"measurement": "Vd", "setting": "[1]", "value": "1.5958 ± 0.5863", "unit": "L/kg"},
      {"measurement": "Short-term stability in plasma", "setting": "[2]; 12 h at room temperature", "value": "stable"},
      {"measurement": "Auto-sampler stability of reconstituted samples", "setting": "[2]; 12 h in auto-sampler at 25 °C", "value": "stable"},
      {"measurement": "Long-term stability in plasma", "setting": "[2]; 30 days at -20 °C", "value": "stable"},
      {"measurement": "Accuracy (measured vs spiked concentration)", "setting": "[2]; [6]", "value": 98, "unit": "%"},
      {"measurement": "Concentration measured", "setting": "[2]; [6]", "value": "19.6 ± 0.8", "unit": "ng/mL"},
      {"measurement": "Accuracy (measured vs spiked concentration)", "setting": "[2]; [7]", "value": 101.7, "unit": "%"},
      {"measurement": "Concentration measured", "setting": "[2]; [7]", "value": "610.4 ± 28.8", "unit": "ng/mL"},
      {"measurement": "Accuracy (measured vs spiked concentration)", "setting": "[2]; [8]", "value": 95.6, "unit": "%"},
      {"measurement": "Concentration measured", "setting": "[2]; [8]", "value": "3058.2 ± 320.4", "unit": "ng/mL"},
      {"measurement": "Accuracy (measured vs spiked concentration)", "setting": "[2]; [9]", "value": 101.5, "unit": "%"},
      {"measurement": "Concentration measured", "setting": "[2]; [9]", "value": "20.3 ± 1.3", "unit": "ng/mL"},
      {"measurement": "Accuracy (measured vs spiked concentration)", "setting": "[2]; [10]", "value": 108.8, "unit": "%"},
      {"measurement": "Concentration measured", "setting": "[2]; [10]", "value": "652.7 ± 17.8", "unit": "ng/mL"},
      {"measurement": "Accuracy (measured vs spiked concentration)", "setting": "[2]; [11]", "value": 102.8, "unit": "%"},
      {"measurement": "Concentration measured", "setting": "[2]; [11]", "value": "3289.4 ± 197.2", "unit": "ng/mL"},
      {"measurement": "Accuracy (measured vs spiked concentration)", "setting": "[2]; [12]", "value": 102, "unit": "%"},
      {"measurement": "Concentration measured", "setting": "[2]; [12]", "value": "20.4 ± 0.3", "unit": "ng/mL"},
      {"measurement": "Accuracy (measured vs spiked concentration)", "setting": "[2]; [13]", "value": 105.2, "unit": "%"},
      {"measurement": "Concentration measured", "setting": "[2]; [13]", "value": "631.3 ± 40.2", "unit": "ng/mL"},
      {"measurement": "Accuracy (measured vs spiked concentration)", "setting": "[2]; [14]", "value": 103.5, "unit": "%"},
      {"measurement": "Concentration measured", "setting": "[2]; [14]", "value": "3312.5 ± 163.5", "unit": "ng/mL"},
      {"measurement": "Accuracy (measured vs spiked concentration)", "setting": "[2]; [15]", "value": 95.5, "unit": "%"},
      {"measurement": "Concentration measured", "setting": "[2]; [15]", "value": "19.1 ± 0.7", "unit": "ng/mL"},
      {"measurement": "Accuracy (measured vs spiked concentration)", "setting": "[2]; [16]", "value": 94.7, "unit": "%"},
      {"measurement": "Concentration measured", "setting": "[2]; [16]", "value": "568.3 ± 43.9", "unit": "ng/mL"},
      {"measurement": "Accuracy (measured vs spiked concentration)", "setting": "[2]; reconstituted plasma extract, auto sampler 12 hr at 25 °C, spiked 3200 ng/mL", "value": 99.8, "unit": "%"},
      {"measurement": "Freeze-thaw stability in plasma", "setting": "[2]; three freeze-thaw cycles, stored at -20 °C and thawed to room temperature", "value": "stable"},
      {"measurement": "Opioid agonistic effect among constituents of Mitragyna speciosa", "setting": "opioid receptors [3]", "value": "most potent effect"},
      {"measurement": "Affinity for μ- versus δ- and κ-opioid receptors", "setting": "μ-opioid receptors", "value": "higher affinity for μ-opioid receptors relative to the δ- and κ- receptors"},
      {"measurement": "Times less constipating than morphine", "setting": "[4]", "value": "4.9-6.4 times"},
      {"measurement": "Place preference", "setting": "mice; 1 mg/kg dose", "value": "slight place preference"},
      {"measurement": "Place preference", "setting": "mice; 2 mg/kg dose", "value": "strong place preference"}
    ]},
    {"compound": "mitragynine", "values": [
      {"measurement": "Effect on opioid receptors", "setting": "opioid receptors [5]", "value": "agonistic effects on opioid receptors"}
    ]}
  ]
}
